Consider five compounds from paper PMC4336584 (Chemistry & biology, 2015).

In series [1] the test system is HCV Gt1b replicon in Huh 5-2 cells. The series can be described thus: HCV antiviral assay Huh 5-2. The series is classed as cell-based. The following applies: Hepatitis C virus, Huh-5-2, 96 h, read-out: HCV Huh5.2 Gt1b replicon EC50. The method in brief: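 Huh 5-2 cells seeded at 6.5 × 10³/well in DMEM with 250 μg/ml G418 and held 24 hr at 37°C, 5% CO2. Medium then replaced by 3-fold serial dilutions of test compound in complete DMEM without G418. After 4 days at 37°C, luciferase activity read and expressed as percent of untreated controls.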

The nature of the next series: Cytostatic assay. The following applies: human, Huh 5-2 cells. The series is classed as cell-based.
The nature of series [2]: Solubility analysis in PBS pH 7.4. Format: physicochemical. The following applies: pH 7.4, aqueous buffer, kinetic from dmso stock.
Series [3] in a line: Plasma protein binding analysis. The series is classed as in vitro ADME. The note with it: human.
Series [4] concerns HCV Huh7 Gt1a replicon (H77). The series can be described thus: HCV replicon antiviral assay, genotype 1a. The following applies: Hepatitis C virus, Huh-7, 72 h, read-out: HCV Huh7 Gt1a replicon EC50. The series is classed as cell-based. In short, it runs like this:
(§1)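 Subgenomic replicon cells were maintained at 37°C, 5% CO2 in DMEM with 10% FBS and 250 μg/ml G418. They were seeded at 5 × 10³ cells/well without G418. Next day, serial dilutions of compound in DMEM plus 5% FBS were added for 72 hr at 37°C. HCV RNA was measured by one-step TaqMan real-time RT-PCR, with ribosomal RNA as the cell-number/cytotoxicity control. EC50 was derived from both measurements.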

The next series relates to HCV Huh7 Gt1b replicon. The series can be described thus: HCV replicon antiviral assay, genotype 1b. Format: cell-based. The following applies: Hepatitis C virus, Huh-7, 72 h, read-out: HCV Huh7 Gt1b replicon EC50. In short, it runs like this: as §1
Series [5] concerns HCV Huh7 Gt2a replicon (JFH-1). The series can be described thus: HCV replicon antiviral assay, genotype 2a. The series is classed as cell-based. The following applies: Hepatitis C virus, Huh-7, 72 h, read-out: HCV Huh7 Gt2a replicon EC50. The method in brief:
as §1

The test system of another series is HIV-1 in CD4+ HeLa cells. The series can be described thus: CD4+ HeLa HIV-1 inhibitory FACS assay. The series is classed as cell-based. The note with it: Human immunodeficiency virus 1, HeLa, 48 h, read-out: HIV-1 HeLa cells IC50.
The test system of series [6] is HepG2 cells stably replicating HBV. The series can be described thus: HBV antiviral assay in cells stably replicating HBV. The series is classed as cell-based. The following applies: Hepatitis B virus, 72 h. In short, it runs like this:
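HepG2 cells stably replicating HBV were treated with test compound at 0.1, 1 or 10 μM, with DMSO as control, for 3 days. Supernatant was then removed and cells were retreated. After a further 72 hr, HBsAg and HBeAg were measured by ELISA and HBV DNA was quantified, all in cell extracts and in triplicate.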

Series [7] has as its system Huh7 cells transfected with HBV DNA. The series can be described thus: HBV antiviral assay in cells transfected with HBV DNA. Format: cell-based. The following applies: test/control value, day 3, 2 µM. The method in brief:
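Huh7 cells were transfected with HBV DNA (8 μg) in the presence of 2 μM test compound or DMSO. On day 3, de novo HBsAg in cell extracts or supernatants was quantified by ELISA in triplicate. A test/control value was calculated from these readings.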

The subject of series [8] is HIV-1 (NL4.3 virus). The series can be described thus: SCID-hu Thy/Liv mouse model of HIV-1 infection. Format: in vivo, SCID-hu Thy/Liv mice. The note with it: oral bi-daily 14 days, 50 or 100 mg/kg/day. In short, it runs like this: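 Human fetal thymus and liver were coimplanted under the kidney capsule of male C.B-17 SCID mice aged 6–8 weeks. Implants were inoculated with NL4-3 by direct injection 18 weeks later; controls received medium. Groups of six received 50 or 100 mg/kg/day by twice-daily oral gavage from day −1 until implant collection 2 weeks post-inoculation. Implant cells were assayed for p24 (ELISA), viral RNA (bDNA) and CD3/CD4/CD8 thymocytes (flow cytometry). Results are means with SD.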

The subject of a further series is HIV-1 viral load. The note with it: 14 days dosing, HIV/HCV co-infected patients; cited from earlier work.
Series [9] addresses HCV NS5A-cyclophilin A complex (Homo sapiens, UniProt P62937). The series can be described thus: biochemical.
Series [10] deals with HIV-1 (NL4.3 virus). The note with it: 21 days bi-daily dosing at 100 mg/kg; ref Stoddart et al. [29]; cited from earlier work.

Molecules are shown by their SMILES. ≈ marks a conversion by molar mass, not a printed value. Read-outs that look alike come from different tables or passages of the source.

Sequence of HCV NS5A-cyclophilin A complex (P62937 whole entry, one chain of several): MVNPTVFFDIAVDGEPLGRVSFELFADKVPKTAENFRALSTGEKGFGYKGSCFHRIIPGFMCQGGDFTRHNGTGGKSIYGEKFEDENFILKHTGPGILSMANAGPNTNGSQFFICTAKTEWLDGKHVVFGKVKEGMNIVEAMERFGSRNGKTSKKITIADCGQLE

Take `C/C=C/C[C@@H](C)[C@@H](O)[C@H]1C(=O)N[C@@H](CC)C(=O)N(C)[C@H](C)C(=O)N(CC)[C@@H](C(C)C)C(=O)N[C@@H](C(C)C)C(=O)N(C)[C@@H](CC(C)C)C(=O)N[C@@H](C)C(=O)N[C@H](C)C(=O)N(C)[C@@H](CC(C)C)C(=O)N(C)[C@@H](CC(C)C)C(=O)N(C)[C@@H](C(C)C)C(=O)N1C` [Alisporivir]: the EC50 in [1] was 96 ± 23 nM; in [4], 98 ± 11 nM; in the series on HCV Huh7 Gt1b replicon it was 76 ± 5 nM; in series [5], 102 ± 8 nM. This compound returned a CC50 at 3 days in the series “Cytostatic assay” of 11200 nM. The concentration in solution in series [2] (solubility at 4 h) was 15 µM (≈ 18.2 µg/mL). The compound further returned a fraction unbound at 5 h, 1 µM in series [3] of less than 0.04. In addition, the IC50 in the series with HIV-1 in CD4+ HeLa cells was 1500 ± 240 nM; in [6] (read-out: HBV Huh7 stable HBV DNA IC50), more than 10000 nM; in series [6] (read-out: HBV Huh7 stable HBeAg IC50), more than 10000 nM; in [6] (read-out: HBV Huh7 stable HBsAg IC50) it was more than 10000 nM; in [9], 240 ± 20 nM. The “HBV HepG2 transfected HBsAg T/C d3 at 2uM” value in [7] is listed as 18%. For the same compound, the “overt signs of toxicity” value with HIV-1 (NL4.3 virus) [8] is given as “No overt signs of toxicity”. Besides, the “mean drop in viral load” value with HIV-1 viral load is recorded as ~ 1 log.
As to `COC(=O)N[C@H](C(=O)N[C@@H](Cc1ccccc1)[C@@H](O)CN(Cc1ccc(-c2ccccn2)cc1)NC(=O)[C@@H](NC(=O)OC)C(C)(C)C)C(C)(C)C` [atazanavir], in the series with HIV-1 (NL4.3 virus) [10], the “viral RNA reductions” value was 1–4 log10.
With `O=C1Nc2ccc(Cl)cc2[C@@](C#CC2CC2)(C(F)(F)F)O1` [efavirenz], in the series on HIV-1 (NL4.3 virus) [10], the “viral RNA reductions” value is 1–4 log10.
On to `Nc1nc(=O)n([C@@H]2CS[C@H](CO)O2)cc1F` [emtricitabine], for which, in the series with HIV-1 (NL4.3 virus) [10], the “viral RNA reductions” value was 1–4 log10.
Take `Cc1ccnc2c1NC(=O)c1cccnc1N2C1CC1` [nevirapine]: the “viral RNA reductions” value in the series on HIV-1 (NL4.3 virus) [10] is on record as 1–4 log10.
